High-throughput results as filed in PubChem BioAssay.
Rows were chosen to be rich in hits. Some 4.6% of all compounds tested hit in one or more screens of this group.
CHO parental Ca – ATP-evoked calcium signal inhibitors, parental CHO, primary screen, counter-screen for OX1R antagonist project, cell-based, fluorescence, Fluo-8 calcium dye | parental CHO-K1, ATP-induced calcium, Fluo-8 fluorescence | inhibition, % at 5.6 µM | 330,000 compounds, 0.63% hits;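 active = inhibition above that plate's mean sample inhibition plus 3 SD, cut at about 26% in these data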;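 also: 0% = ATP-challenged DMSO wells and 100% = DMSO wells without ATP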
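Test system: untransfected parental CHO cell line. Compound: one dose, 5.6 µM nominal. Detection: intracellular calcium via Fluo-8 no-wash fluorescent dye. Measure: % inhibition. Benchmarks: ATP-challenged DMSO wells low, unchallenged DMSO wells high.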
OX1R antag-1 – antagonists of human orexin 1 receptor (OX1R) | inhibition, % at 6.6 µM | Orexin/Hypocretin receptor type 1 (Homo sapiens), O43613 | AID 485270, 2010 | OX1R-expressing cells, FRET antagonist read-out | 330,000 compounds, 1.8% hits; in the data active = inhibition mostly above about 38%, no sharp cut-off; inactive = mostly below about 40%;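 also: 0% = agonist challenge alone and 100% = reference antagonist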
Target sequence (O43613 whole entry, looked up): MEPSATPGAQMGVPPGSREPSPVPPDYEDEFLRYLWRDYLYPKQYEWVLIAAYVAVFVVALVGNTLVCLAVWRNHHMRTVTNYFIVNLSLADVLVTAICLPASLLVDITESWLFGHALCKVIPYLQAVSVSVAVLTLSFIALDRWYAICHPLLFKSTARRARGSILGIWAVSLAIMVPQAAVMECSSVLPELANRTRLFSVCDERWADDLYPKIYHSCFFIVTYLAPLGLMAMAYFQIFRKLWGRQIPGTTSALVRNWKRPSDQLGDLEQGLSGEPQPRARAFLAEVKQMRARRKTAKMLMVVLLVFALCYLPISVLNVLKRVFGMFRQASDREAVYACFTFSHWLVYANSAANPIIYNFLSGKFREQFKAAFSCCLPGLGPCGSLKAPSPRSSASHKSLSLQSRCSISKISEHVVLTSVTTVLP
TAAR1 antagonist – human TAAR1 antagonists, primary screen, Fluo-8 calcium fluorescence, CHO RD-HGA16 cells; Trace amine-associated receptor 1 (Homo sapiens), Q96RJ0; antagonist; inhibition, % at 3 µM; 360,000 compounds, 1.5% hits; AID 624466, 2012;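 active = inhibition above a per-plate cutoff, the mean inhibition of test compounds on that plate plus 3 SD, cut at about 49% in these data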;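 also: 0% = DMSO plus EC80 beta-PEA response and 100% = DMSO alone without agonist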
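Material: RD-HGA16 CHO cells with stable hTAAR1 and Gα16; Dosing: single nominal final test compound concentration of 3 µM; Schedule: seeding 17-24 h prior, 75-min 37 °C, 30-min RT dye loading; Detection: kinetic Fluo-8 calcium fluorescence measurement; Measure: % inhibition from peak post-agonist over basal fluorescence ratio; Benchmarks: vehicle and agonist controls.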
TAAR1 agonist – human TAAR1 agonists, primary screen, Fluo-8 calcium fluorescence, CHO RD-HGA16 cells; vehicle wells 0%, saturating PEA agonist 100%; activation, % at 3 µM; 360,000 compounds, 0.99% hits; AID 624467, 2012;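 active = activation above the mean activation of all test compounds in the run plus 3 SD, cut at about 38% in these data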
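System: CHO RD-HGA16 cells carrying human TAAR1 plus Gα16; Incubation: 17-24 h seeding, 75 min 37 °C dye, 30 min RT; Measured by: Fluo-8 fluorescence, 5 s baseline then 140 s kinetic read; Control set: DMSO and PEA EC100; Replication: single well for each compound.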
OX1R antag-2 – OX1R (HCRTR1) antagonists, primary screen, fluorescence, CHO/OX1R cells, Fluo-8 calcium, orexin A. Orexin/Hypocretin receptor type 1 (Homo sapiens), O43613. Fluo-8 calcium fluorescence. inhibition, % at 5 µM. 330,000 compounds, 0.43% hits;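 active = inhibition above its plate's threshold, mean inhibition of all tested compounds on the plate plus 3 SD, cut at about 37% in these data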;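 also: 0% = orexin A challenge wells and 100% = SB-334867-A antagonist wells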
GPR7 antagonist – GPR7 receptor antagonists, primary screen, cell-based, fluorescence, single concentration; GPR7-expressing cells, fluorescence antagonist assay; Neuropeptides B/W receptor type 1 (Homo sapiens), P48145; 290,000 compounds, 1.1% hits; inhibition, % at 4.4 µM; in the data active = inhibition above about 16%, passing the limit was not always enough;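 also: cells stimulated with the agonist NPW; 0% = agonist with vehicle and 100% = vehicle without agonist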
An asterisk follows results filed as active; . = not tested or not shown.

SMILES	CHO parental Ca	OX1R antag-1	TAAR1 antagonist	TAAR1 agonist	OX1R antag-2	GPR7 antagonist
CNC(=S)N1CCN(c2ccc([N+](=O)[O-])cc2)CC1	4	26	6	6	0	3
COc1cccc(C(=O)C[n+]2cccc3cc(OC)ccc32)c1	-13	34*	-11	4	-17	.
O=C(COC(=O)c1ccc(O)cc1)Nc1ccccc1-c1ccccc1	43*	45	61*	11	29	-5
CN(c1ccccc1)S(=O)(=O)c1ccc(-c2ccccc2)cc1	22	15	52*	6	-8	5
COc1ccc(S(=O)(=O)n2nc(OC(C)=O)cc2N)cc1	12	32	12	10	-5	-11
COCC#Cc1ccc2c(c1)O[C@@H](CN(C)C(=O)Nc1ccc(OC)cc1)[C@H](C)CN([C@H](C)CO)S2(=O)=O	.	.	10	1	.	.
Cc1ccc2nc(/C(C#N)=C\c3ccc([N+](=O)[O-])o3)[nH]c2c1	27	-6	9	26	34	0
COc1ccc(NS(=O)(=O)c2ccc(C)c(NC(=O)CNC(=O)c3ccco3)c2)cc1	.	.	2	5	.	.
Cc1cc(=O)oc2c3c(cc(OCC(=O)NCCN4CCOCC4)c12)OC(C)(C)CC3	-10	19	1	1	-15	1
O=C(CSc1ccc2c(c1)OCCO2)N1CCN(c2ccccc2)CC1	-26	11	-2	1	-26	.
Cc1ccc(C)c(NC(=O)CN(C)C(=O)c2ccc(COc3ccccc3)cc2)c1	.	.	-10	2	.	.
COc1cc(NC(=O)c2cc(-c3cccc(O)c3)on2)cc(OC)c1OC	-4	38*	42	10	-14	-1
COc1ccc(N(CC(=O)NCc2ccccc2)S(=O)(=O)c2c(C)noc2C)cc1	-12	12	2	1	-5	4
O=C(Nc1cccc(-n2cnnn2)c1)C1CCCN(Cc2cccc(C(F)(F)F)c2)C1 (stereo unspecified)	.	.	19	14	.	17
CCOc1ccc2c(c1)c1nnc(SCC(=O)NC3CC3)nc1n2C	-1	57	-3	-2	-7	-7
N/C(=N\OC(=O)C1CC1)c1ccc([N+](=O)[O-])s1	-2	56*	8	16	-13	-10
O=C(C(=O)N1CCC(CNS(=O)(=O)c2ccc3ccccc3c2)CC1)c1cc2ccccc2o1	.	.	-8	2	.	.
CCc1ccc(/C=N\NC(=O)c2ccc(Br)o2)s1	-8	36	6	-1	-14	-11
C[C@H](NC(=O)[C@@H]1CCCN1C(=O)OC(C)(C)C)c1ccccc1	.	.	-1	2	.	.
CCOc1cccc(/C=C/c2ccc3cccc(O)c3n2)c1OC	48*	9	37	2	28	8
CN(c1cccnc1)c1ccc(NC(=O)Cc2c[nH]c3ccccc23)cc1-c1ccc(F)c(F)c1	.	.	24	7	.	.
COc1ccc(CNC(=O)Nc2nc(C(N)Cc3ccc(Cl)cc3)cs2)cc1 (stereo unspecified)	.	.	66*	50*	.	.
O=C(COC(=O)CSc1ccc(F)cc1)NNC(=O)c1ccc([N+](=O)[O-])cc1	-2	59*	-3	1	3	.
Cn1c(=O)c2cc(NC(=O)NCCc3ccccc3)ccc2n1Cc1cccc(C(F)(F)F)c1	.	.	30	18	.	.
O=[N+]([O-])c1ccc(Br)c(CN2CCN(c3ncc(Cc4ccccc4)cn3)CC2)c1	.	.	-17	-2	.	.
SMILES	CHO parental Ca	OX1R antag-1	TAAR1 antagonist	TAAR1 agonist	OX1R antag-2	GPR7 antagonist
N#C/C(=C(/O)CSc1ccccn1)c1nc2ccccc2s1	66*	29	4	8	71*	9
CCOc1ccccc1N1CCN(C(=O)CSc2ccc3c(c2)OCCO3)CC1	-27	2	51*	15	-12	.
CC1(C)CCN2CCC(C)(C)c3c(O)ccc1c32	38*	14	17	24	41*	23
Cc1ccccc1C(=O)Nc1ccc(C(=O)N/N=C/c2ccc(O)c(Br)c2)cc1	-21	16	52*	10	-9	8
O=C(N[C@H](Cc1ccccc1)C(=O)N1CCN(c2ccc(Cl)cn2)CC1)[C@H]1O[C@@H](n2ccc(=O)[nH]c2=O)[C@H](O)[C@@H]1O	.	.	-11	2	.	.
Cc1ccc(S(=O)(=O)/N=C2/C=C(Sc3ncn[nH]3)C(=O)c3ccccc32)cc1	-12	59*	.	.	-5	-17
CC(C)C[C@H]1COc2cc(Br)ccc2S(=O)(=O)N1Cc1ccc(Cl)cc1	.	.	-17	3	.	.
COc1ccc(C(=O)Nc2ccc(Cn3ccnc3)cc2)cc1OC	-1	12	1	1	0	-14
CCn1c(/C=C/c2ccccc2[N+](=O)[O-])nc2ccccc2c1=O	-14	53*	-3	5	-8	-19
CS(=O)(=O)C1=NSC2=NC(=O)/C(=C\c3cccn3-c3ccccc3Cl)C(=N)N21	-14	64*	21	5	-24	-16
Cc1c(C(=O)NNC(=O)c2ccccc2O)oc2ccc(Br)cc12	64*	8	-4	4	-3	.
N=c1c(C(=O)NCc2ccccc2)cc2c(=O)n3ccccc3nc2n1CCCN1CCOCC1	0	45*	-2	5	-12	.
C[C@H](NC(=O)c1ccco1)C(=O)NNC(=O)c1ccc(F)cc1	-1	6	-31	4	4	.
NC1(CO)COC(c2ccccc2)OC1 (stereo unspecified)	.	.	-14	0	.	.
COc1ccccc1NC(=O)COC(=O)c1ccc(S(=O)(=O)N2CCCCCC2)cc1	3	4	-1	6	-5	.
CCOc1cccc(-c2c(C(=O)N/N=C/c3cccnc3)nnn2-c2nonc2N)c1	-8	10	-4	14	-9	5
Clc1nssc1=Nc1ccc(Br)cc1	.	.	32	42*	.	-8
O=C(Nc1ccc(-c2csc(Nc3ccc(Cl)cc3)n2)cc1)c1ccccc1	1	7	51*	4	2	.
